Measurements published in article PMC7501995 (Cell metabolism, 2020).

Tests used:
αTC1-6 alpha cells = test: Alpha cell glucagon expression and secretion; assay type: cell-based, mouse; conditions: αTC1-6 cells
Outline: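 αTC1-6 mouse alpha cells grown in DMEM with 10% FBS, 16.7 mM glucose, 1 mM sodium pyruvate and 15 mM HEPES at 37°C, 5% CO2. Cells exposed to 5 µM test compound or vehicle for 1 h. Low-glucose secretion run at 1.67 mM glucose. Secreted glucagon measured by mouse glucagon ELISA; protein measured by BCA assay.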

[1] = system: primary mouse hepatocytes; test: Gene expression by qRT-PCR in primary hepatocytes; assay type: cell-based
Outline: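 Primary hepatocytes from male C57BL/6J, liver-specific glucagon receptor knockout or Txnip-deficient mice, seeded on collagen at 3×10^5 cells/well in serum-free DMEM. After 4 h attachment, medium changed and cells given varying test compound concentrations for 24 h. Pck1/G6pc read in the presence of glucagon. mRNA quantified by qRT-PCR; n = 3 for knockout hepatocytes.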

TXNIP-deficient mice = test: SRI-37330 treatment of TXNIP-deficient mice; assay type: in vivo, mouse
[2] = system: human islet gene expression; test: RNA sequencing of human islets; assay type: cell-based; conditions: 25 mM glucose, 1 μM
Outline: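 Human islets (IIDP; same-donor controls) held overnight at 5 mM glucose, then 24 h at 25 mM glucose with or without 1 µM test compound. RNA extracted with miRNeasy. Libraries prepared as TruSeq stranded mRNA and sequenced single-end at about 43 million reads/sample.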

human TXNIP promoter = assay type: cell-based; conditions: INS-1 cells, 25 mM glucose, 5 μM, 24 h
Outline: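 INS-1 cells transfected with SV40-E-box or SV40-Control firefly plasmid (0.4 µg/mL) plus pRL-TK renilla control (10 ng/mL). After 18 h, switched to 5 mM glucose for 6 h, then to 25 mM glucose. Treated with or without 5 µM test compound for 24 h. Read by dual-luciferase assay; n = 6 independent experiments.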

For `CS(=O)(=O)NCC1CCCN(c2ncnc3ccc(C(F)(F)F)cc23)C1` (stereo not drawn) [SRI-37330, N-((1-(6-(trifluoromethyl)quinazolin-4-yl)piperidin-3-yl)methyl)methanesulfonamide], the glucagon content (αTC1-6 alpha cells; 5 μM, 1h) was “did not lower proglucgon gene expression or glucagon content”, the glucagon secretion (αTC1-6 alpha cells; 5 μM, 1h) was “significantly lower glucagon secretion” and the proglucagon gene expression (αTC1-6 alpha cells; 5 μM, 24 h) was “did not lower proglucgon gene expression or glucagon content”. The “glucagon secretion in the context of low glucose” value (αTC1-6 alpha cells; 1.67 mM glucose) was “no effect on glucagon secretion”, the “glucagon secretion maximally stimulated by arginine and norepinephrine” value (αTC1-6 alpha cells; arginine 20 mM, norepinephrine 10 μM) was “no longer able to inhibit glucagon secretion” and the “effect on glucagon-induced expression of Pck1 and G6pc” value ([1]; primary hepatocytes of liver-specific glucagon receptor knockout mice (GcgR−/−L)) was “completely blunted”. For the same compound, the “glucagon-induced expression of Pck1 and G6pc” value ([1]; primary hepatocytes of wild-type C57BL/6J mice, 5 μM, 24h) was “inhibited”, the “TXNIP signaling genes in primary hepatocytes or livers” value ([1]; primary hepatocytes or livers of treated mice) was “not affected” and the “glucose homeostasis and serum glucagon” value (TXNIP-deficient mice) was “no longer able to further improve glucose homeostasis or lower serum glucagon levels”. The serum glucagon levels (TXNIP-deficient mice) was “even elevated”, the BCL2L1 expression ([2]; confirmed by qRT-PCR) was “upregulated” and the CTGF expression ([2]; confirmed by qRT-PCR) was “upregulated”. The IGF-1R expression ([2]; confirmed by qRT-PCR) was “upregulated”, the MAFA expression ([2]; confirmed by qRT-PCR) was “upregulated” and the MLXIPL expression ([2]; confirmed by qRT-PCR) was “downregulated”. The NLRP1 expression ([2]; confirmed by qRT-PCR) was “lower expression”, the general transcription ([2]; three donors, 24 h, RNA sequencing) was “does not inhibit general transcription” and the “effect on heterologous SV40 promoter coupled with the TXNIP E-box motif” value (human TXNIP promoter) was “confer SRI-37330 responsiveness”.
